Read-outs that look alike come from different tables or passages of the source.
How the values were obtained:
[1] = tested on: Japanese participants with T1DM; experiment: 24-hour urinary glucose excretion; format: in vivo, human; conditions: for placebo-corrected adjusted mean (95% CI) change from baseline in 24-hour UGE: Day 7
Method in brief: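 Japanese adults with T1DM on multiple daily insulin injections, after a 2-week placebo run-in, were randomized 1:1:1:1 to oral test compound 2.5, 10 or 25 mg or placebo once each morning for 4 weeks. All urine was collected over 24 h at baseline and Days 1, 7 and 28. Day-7 change was analysed by ANCOVA (baseline covariate) with LOCF.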

[2] = Pharmacokinetics of empagliflozin in plasma; format: in vivo, human
Method in brief: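 Blood and urine were sampled on Days 1 and 28 of 4-week once-daily oral dosing (2.5, 10, 25 mg). Concentrations were measured by validated LC-MS/MS. Steady state was judged from troughs on Days 2, 7, 14, 21, 27, 28 and 29. Cmax, AUC and t1/2,ss were derived non-compartmentally. Timepoint statistics required ≥2/3 of values within the validated range.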

[3] = tested on: Japanese participants with T1DM; experiment: HbA1c and fasting plasma glucose; format: in vivo, human; conditions: Day 28
Method in brief: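 During 4 weeks of once-daily oral test compound or placebo, blood was drawn for HbA1c on Days 1 and 28. FPG was sampled on Days −1, 1, 2, 7, 8, 14, 21, 28 and 29. Samples were assayed at a central laboratory. Changes from baseline were analysed by ANCOVA (treatment fixed, baseline covariate).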

[4] = tested on: Japanese participants with T1DM; experiment: Weekly recorded insulin dose; format: in vivo, human; conditions: for recorded insulin dose adjusted mean difference vs placebo (95% CI): Week 4; for % of adjusted mean change from baseline in recorded insulin dose (reduction from baseline): within Week 4
Method in brief: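 Participants recorded basal and bolus insulin doses in a diary. Weekly totals were compiled during 4 weeks of once-daily oral test compound or placebo. At randomization, HbA1c 7.5–<8% prompted a 10% cut in daily insulin; otherwise dosing was at investigator discretion. Changes were analysed by ANCOVA with baseline covariate.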

[5] = Body weight; format: in vivo, human; conditions: Day 28
Method in brief: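 T1DM participants on multiple daily insulin injections took oral test compound or placebo once daily for 4 weeks. Body weight was measured on Day 28. Change from baseline was analysed by ANCOVA, with treatment as a fixed effect and baseline as a linear covariate.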

[6] = tested on: Japanese participants with T1DM; experiment: Continuous glucose monitoring; format: in vivo, human; conditions: within Week 4, CGM
Method in brief: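 A blinded professional CGM device was worn from Day −6 to Day 28 during once-daily oral test compound or placebo. Glucose exposure was taken as mean daily glucose AUC. Variability was taken as glucose interquartile range, plus % time at ≤70, >70 to ≤180 and >180 mg/dL. Week-4 changes from baseline are adjusted means.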

[7] = tested on: Japanese participants with T1DM; experiment: Ketogenesis markers; format: in vivo, human; conditions: after 4 weeks of treatment
Method in brief: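 Serum β-hydroxybutyrate was sampled on Days −1, 1, 7 and 8 and measured by a contract laboratory. The change from baseline in AUC0–24h was calculated on Day 7. Day-28 levels were measured among the laboratory safety parameters and summarised descriptively.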

[8] = tested on: Japanese participants with T1DM; experiment: Adverse events and hypoglycaemic episodes during 4-week double-blind treatment; format: in vivo, human; conditions: 4 weeks
Method in brief: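 In a double-blind, 4-week study, participants took test compound 2.5, 10 or 25 mg or placebo orally once daily. Adverse events were coded in MedDRA 19.1. Hypoglycaemic events were based on scheduled blood glucose tests and/or CGM. Special-interest events included genital and urinary infections and volume depletion. Severe hypoglycaemia and DKA were adjudicated externally. Results were summarised descriptively in all treated participants.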

[9] = tested on: Japanese participants with T1DM; experiment: Laboratory safety parameters; format: in vivo, human; conditions: empagliflozin groups, Day 28
Method in brief: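 Blood and urine were collected on Days 1, 7 and 28 of once-daily oral dosing with test compound or placebo. They were measured centrally and summarised descriptively in the treated set.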

[10] = tested on: participants with T2DM with established cardiovascular disease; conditions: cited from earlier work
[11] = tested on: Japanese participants with T2DM; conditions: 10 mg, Day 28, Japanese T2DM; cited from earlier work
[12] = tested on: participants with T1DM; conditions: 24 weeks, cited from earlier work

Compound: OC[C@H]1O[C@@H](c2ccc(Cl)c(Cc3ccc(O[C@H]4CCOC4)cc3)c2)[C@H](O)[C@@H](O)[C@@H]1O [empagliflozin]
- placebo-corrected adjusted mean (95% CI) change from baseline in 24-hour UGE ([1]; 2.5 mg once daily): 65.10 [43.29, 86.90] g/24 h
- adjusted effect on UGE ([1]; 2.5 mg, Day 28, Japanese T1DM): 91.0 g/24 h
- placebo-corrected adjusted mean (95% CI) change from baseline in 24-hour UGE ([1]; 10 mg once daily): 81.19 [58.80, 103.58] g/24 h
- placebo-corrected adjusted mean (95% CI) change from baseline in 24-hour UGE ([1]; 25 mg once daily): 98.11 [75.91, 120.31] g/24 h
- exposure (AUC and Cmax) versus dose ([2]; after a single dose and at steady state): increased proportionally with dose
- Tmax ([2]; human, plasma, po): ~1.5 h
- time to steady state ([2]; once daily oral dosing, trough concentrations): ≤ 7 days
- time to peak plasma level after dosing ([2]; single and multiple oral doses, 2.5-25 mg): 1.5 h
- FPG adjusted mean difference vs placebo (95% CI) ([3]; 2.5 mg): -14.27 mg/dL
- HbA1c adjusted mean difference vs placebo (95% CI) ([3]; 2.5 mg): −0.20%
- FPG adjusted mean difference vs placebo (95% CI) ([3]; 10 mg): -43.63 mg/dL
- HbA1c adjusted mean difference vs placebo (95% CI) ([3]; 10 mg): −0.35%
- FPG adjusted mean difference vs placebo (95% CI) ([3]; 25 mg): -59.57 mg/dL
- HbA1c adjusted mean difference vs placebo (95% CI) ([3]; 25 mg): −0.20%
- recorded insulin dose adjusted mean difference vs placebo (95% CI) ([4]; 2.5 mg): −0.08 U/kg
- % of adjusted mean change from baseline in recorded insulin dose (reduction from baseline) ([4]; 2.5 mg): −20.5%
- recorded insulin dose adjusted mean difference vs placebo (95% CI) ([4]; 10 mg): −0.10 U/kg
- % of adjusted mean change from baseline in recorded insulin dose (reduction from baseline) ([4]; 10 mg): −23.3%
- recorded insulin dose adjusted mean difference vs placebo (95% CI) ([4]; 25 mg): −0.09 U/kg
- % of adjusted mean change from baseline in recorded insulin dose (reduction from baseline) ([4]; 25 mg): −24.2%
- body weight adjusted mean difference vs placebo (95% CI) ([5]; 2.5 mg): -1.37 kg
- body weight adjusted mean difference vs placebo (95% CI) ([5]; 10 mg): -1.47 kg
- body weight adjusted mean difference vs placebo (95% CI) ([5]; 25 mg): -1.70 kg
- IQR of glucose adjusted mean difference vs placebo (95% CI) ([6]; 2.5 mg): -23.08 mg/dL
- MDAUC of glucose adjusted mean difference vs placebo (95% CI) ([6]; 2.5 mg): -558 mg·h/dL
- IQR of glucose adjusted mean difference vs placebo (95% CI) ([6]; 10 mg): -13.08 mg/dL
- MDAUC of glucose adjusted mean difference vs placebo (95% CI) ([6]; 10 mg): -338 mg·h/dL
- IQR of glucose adjusted mean difference vs placebo (95% CI) ([6]; 25 mg): -22.09 mg/dL
- MDAUC of glucose adjusted mean difference vs placebo (95% CI) ([6]; 25 mg): -514 mg·h/dL
- highest individual serum BHB level [7]: approximately 0.8 mmol/L
- mean serum BHB levels ([7]; all doses): < 0.5 mmol/L
- Asymptomatic hypoglycaemia with PG ≤70 mg/dL, rate ([8]; 2.5 mg): 5.1 episodes per 30 days per participant
- Asymptomatic hypoglycaemia with PG ≤70 mg/dL, total number of episodes ([8]; 2.5 mg): 62 episodes
- Death ([8]; 2.5 mg): 0 (0) % (n) of participants
- Decreased renal function ([8]; 2.5 mg): 0 (0) % (n) of participants
- Events consistent with UTI ([8]; 2.5 mg): 0 (0) % (n) of participants
- Events consistent with genital infection ([8]; 2.5 mg): 7.7 (1) % (n) of participants
- Events consistent with volume depletion ([8]; 2.5 mg): 0 (0) % (n) of participants
- Hepatic injury ([8]; 2.5 mg): 0 (0) % (n) of participants
- Hypoglycaemia (AE) ([8]; 2.5 mg): 92.3 (12) % (n) of participants
- Hypoglycaemia requiring assistance, rate ([8]; 2.5 mg): 0 (0) episodes per 30 days per participant
- Hypoglycaemia requiring assistance, total number of episodes ([8]; 2.5 mg): 0 (0) episodes
- Ketoacidosis ([8]; 2.5 mg): 0 (0) % (n) of participants
- Symptomatic hypoglycaemia with PG <54 mg/dL, rate ([8]; 2.5 mg): 1.5 episodes per 30 days per participant
- Symptomatic hypoglycaemia with PG <54 mg/dL, total number of episodes ([8]; 2.5 mg): 18 episodes
- Symptomatic hypoglycaemia with PG ≥54 and ≤70 mg/dL, rate ([8]; 2.5 mg): 1.8 episodes per 30 days per participant
- Symptomatic hypoglycaemia with PG ≥54 and ≤70 mg/dL, total number of episodes ([8]; 2.5 mg): 22 episodes
- participants with genital infection (vulvovaginal candidiasis of mild intensity) ([8]; 2.5 mg): 1 participants
- ≥1 AE ([8]; 2.5 mg): 92.3 (12) % (n) of participants
- ≥1 AE leading to discontinuation ([8]; 2.5 mg): 0 (0) % (n) of participants
- ≥1 Drug-related AE ([8]; 2.5 mg): 84.6 (11) % (n) of participants
- ≥1 Serious AE ([8]; 2.5 mg): 0 (0) % (n) of participants
- ≥1 Severe AE ([8]; 2.5 mg): 0 (0) % (n) of participants
- Asymptomatic hypoglycaemia with PG ≤70 mg/dL, rate ([8]; 10 mg): 6.7 episodes per 30 days per participant
- Asymptomatic hypoglycaemia with PG ≤70 mg/dL, total number of episodes ([8]; 10 mg): 78 episodes
- Death ([8]; 10 mg): 0 (0) % (n) of participants
- Decreased renal function ([8]; 10 mg): 0 (0) % (n) of participants
- Events consistent with UTI ([8]; 10 mg): 0 (0) % (n) of participants
- Events consistent with genital infection ([8]; 10 mg): 0 (0) % (n) of participants
- Events consistent with volume depletion ([8]; 10 mg): 0 (0) % (n) of participants
- Hepatic injury ([8]; 10 mg): 0 (0) % (n) of participants
- Hypoglycaemia (AE) ([8]; 10 mg): 100 (12) % (n) of participants
- Hypoglycaemia requiring assistance, rate ([8]; 10 mg): 0 (0) episodes per 30 days per participant
- Hypoglycaemia requiring assistance, total number of episodes ([8]; 10 mg): 0 (0) episodes
- Ketoacidosis ([8]; 10 mg): 0 (0) % (n) of participants
- Symptomatic hypoglycaemia with PG <54 mg/dL, rate ([8]; 10 mg): 2.7 episodes per 30 days per participant
- Symptomatic hypoglycaemia with PG <54 mg/dL, total number of episodes ([8]; 10 mg): 31 episodes
- Symptomatic hypoglycaemia with PG ≥54 and ≤70 mg/dL, rate ([8]; 10 mg): 3.9 episodes per 30 days per participant
- Symptomatic hypoglycaemia with PG ≥54 and ≤70 mg/dL, total number of episodes ([8]; 10 mg): 45 episodes
- ≥1 AE ([8]; 10 mg): 100 (12) % (n) of participants
- ≥1 AE leading to discontinuation ([8]; 10 mg): 0 (0) % (n) of participants
- ≥1 Drug-related AE ([8]; 10 mg): 100 (12) % (n) of participants
- ≥1 Serious AE ([8]; 10 mg): 0 (0) % (n) of participants
- ≥1 Severe AE ([8]; 10 mg): 0 (0) % (n) of participants
- Asymptomatic hypoglycaemia with PG ≤70 mg/dL, total number of episodes ([8]; 25 mg): 140 episodes
- Death ([8]; 25 mg): 0 (0) % (n) of participants
- Decreased renal function ([8]; 25 mg): 0 (0) % (n) of participants
- Events consistent with UTI ([8]; 25 mg): 0 (0) % (n) of participants
- Events consistent with genital infection ([8]; 25 mg): 8.3 (1) % (n) of participants
- Events consistent with volume depletion ([8]; 25 mg): 0 (0) % (n) of participants
- Hepatic injury ([8]; 25 mg): 0 (0) % (n) of participants
- Hypoglycaemia (AE) ([8]; 25 mg): 100 (12) % (n) of participants
- Hypoglycaemia requiring assistance, rate ([8]; 25 mg): 0 (0) episodes per 30 days per participant
- Hypoglycaemia requiring assistance, total number of episodes ([8]; 25 mg): 0 (0) episodes
- Ketoacidosis ([8]; 25 mg): 0 (0) % (n) of participants
- Symptomatic hypoglycaemia with PG <54 mg/dL, rate ([8]; 25 mg): 1.8 episodes per 30 days per participant
- Symptomatic hypoglycaemia with PG <54 mg/dL, total number of episodes ([8]; 25 mg): 21 episodes
- Symptomatic hypoglycaemia with PG ≥54 and ≤70 mg/dL, rate ([8]; 25 mg): 1.0 episodes per 30 days per participant
- Symptomatic hypoglycaemia with PG ≥54 and ≤70 mg/dL, total number of episodes ([8]; 25 mg): 12 episodes
- participants with genital infection (vulvovaginal candidiasis of mild intensity) ([8]; 25 mg): 1 participants
- ≥1 AE ([8]; 25 mg): 100 (12) % (n) of participants
- ≥1 AE leading to discontinuation ([8]; 25 mg): 0 (0) % (n) of participants
- ≥1 Drug-related AE ([8]; 25 mg): 91.7 (11) % (n) of participants
- ≥1 Serious AE ([8]; 25 mg): 0 (0) % (n) of participants
- ≥1 Severe AE ([8]; 25 mg): 0 (0) % (n) of participants
- DKA events (investigator-reported or adjudicated) ([8]; all doses): No events meeting the criteria for DKA were reported
- tolerability ([8]; all three doses (2.5, 10, 25 mg)): generally well tolerated
- changes from baseline in laboratory safety parameters (overall) [9]: no significant changes from baseline
- reduction of incident or worsening nephropathy [10]: 39%
- reduction of risk of cardiovascular death [10]: 38%
- adjusted effect on UGE [11]: 80.9 g/24 h

Compound: CCOc1ccc(Cc2cc([C@@H]3O[C@H](CO)[C@@H](O)[C@H](O)[C@H]3O)ccc2Cl)cc1 [dapagliflozin]
- DKA events, certain ([12]; 5 mg): 4 [1%] participants [%]
- DKA events, potential ([12]; 5 mg): 16 [6%] participants [%]
- DKA events, certain ([12]; 10 mg): 5 [2%] participants [%]
- DKA events, potential ([12]; 10 mg): 19 [6%] participants [%]
